Source: ChEMBL document CHEMBL1122654, “Phosphorus analogues of gamma-aminobutyric acid, a new class of anticonvulsants” (J Med Chem, 1984)
Active and inactive are the calls of the source.

Assays:
[1] = Partition coefficient (logP); type: physicochemical; conditions: octanol/water
[2] = target: T1, GABA-A receptor; anion channel (Rattus norvegicus) (UniProt O09028+P15431+P18506+P18508+P19969+P20236+P23574+P23576+P28471+P28473+P30191+P62813+P63079+P63138+Q91ZM7+Q9ES14); test: Displacement of [3H]GABA from Gamma-aminobutyric acid A receptor binding sites in brain homogenates (relative to 1 mM GABA) at 100 uM; type: tissue-based
Outline: (§1)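 Male Sprague-Dawley rat brain, frozen, homogenized in 50 mM Tris-citrate (pH 7.1 at 4 °C). Membranes treated with 0.05% Triton X-100 for 30 min at 37 °C and resuspended at 0.5–1.0 mg/mL protein. Incubated with 8 nM [3H]GABA for 5 min at 4 °C, stopped by centrifugation, and counted by scintillation. Test concentration 100 µM. Expressed as percent of the inhibition given by 1 mM GABA. Mean of two experiments, each in triplicate.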

Mus musculus [3] = test: In vivo neurotoxicity at 600 mg/kg, number of animals exhibiting neurotoxicity in the rotarod test / number of animals tested 4 hr; 0/2; type: toxicity, organism-based; set-up: dose 600 mg/kg
Mus musculus [4] = test: In vivo neurotoxicity at 600 mg/kg, number of animals exhibiting neurotoxicity in the rotarod test / number of animals tested at 0.5 hr; 0/4; type: toxicity, organism-based; set-up: dose 600 mg/kg
Mus musculus [5] = test: In vivo anticonvulsant activity against electric shock induced seizures(MES) in mice 4 hr after ip administration; active at 300 mg/kg; type: functional, organism-based; set-up: dose 300 mg/kg
Mus musculus [6] = test: In vivo anticonvulsant activity against electric shock induced seizures(MES) in mice 0.5 hr after ip administration; active at 300 mg/kg; type: functional, organism-based; set-up: dose 300 mg/kg
Mus musculus [7] = test: In vivo anticonvulsant activity against pentylene tetrazole seizure threshold(SMC) in mice 0.5 hr after sc administration; active at 600 mg/kg; type: functional, organism-based; set-up: dose 600 mg/kg
[8] = target: GABA B receptor (Rattus norvegicus) (UniProt Q9Z0U4+O88871); test: (§2) Displacement of [3H]GABA from GABA-B binding sites in brain homogenates (relative to 100 uM baclofen) at 100 uM; type: tissue-based
Outline: (§3)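 Rat brain membrane binding (male Sprague-Dawley) using 10 nM [3H]GABA, with 100 µM isoguvacine present to block GABA-A sites. Test concentration 100 µM. Percent inhibition expressed relative to 100 µM baclofen. Mean of two separate experiments, each in triplicate.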

Mus musculus [9] = test: In vivo anticonvulsant activity against pentylene tetrazole seizure threshold(SMC) in mice 0.5 hr after sc administration; +++ indicates activity at 100 mg/kg; type: functional, organism-based; set-up: dose 100 mg/kg
Mus musculus [10] = test: In vivo anticonvulsant activity against electric shock induced seizures(MES) in mice 0.5 hr after ip administration; + indicates activity at 600 mg/kg.; type: functional, organism-based; set-up: dose 600 mg/kg
Mus musculus [11] = test: In vivo anticonvulsant activity against pentylene tetrazole seizure threshold(SMC) in mice 4 hr after sc administration; - indicates inactive at 600 mg/kg; type: functional, organism-based; set-up: dose 600 mg/kg
Mus musculus [12] = test: In vivo anticonvulsant activity against electric shock induced seizures(MES) in mice 4 hr after ip administration; + indicates activity at 600 mg/kg; type: functional, organism-based; set-up: dose 600 mg/kg
[13] = target: T1, GABA-A receptor; anion channel (Rattus norvegicus); test: Displacement of [3H]-GABA from Gamma-aminobutyric acid A receptor binding sites in brain homogenates (relative to 1 mM GABA) at 100 uM; type: tissue-based; outline: as §1
Mus musculus [14] = test: In vivo neurotoxicity at 600 mg/kg, number of animals exhibiting neurotoxicity in the rotarod test / number of animals tested at 0.5 hr; type: toxicity, organism-based; set-up: dose 600 mg/kg
Mus musculus [15] = test: In vivo anticonvulsant activity against electric shock induced seizures(MES) in mice 4 hr after ip administration; inactive at 600 mg/kg; type: functional, organism-based; set-up: dose 600 mg/kg
Mus musculus [16] = test: In vivo anticonvulsant activity against pentylene tetrazole seizure threshold(SMC) in mice 4 hr after sc administration; inactive at 600 mg/kg; type: functional, organism-based; set-up: dose 600 mg/kg
Mus musculus [17] = test: In vivo anticonvulsant activity against pentylene tetrazole seizure threshold(SMC) in mice 0.5 hr after sc administration; inactive at 600 mg/kg; type: functional, organism-based; set-up: dose 600 mg/kg
Mus musculus [18] = test: In vivo anticonvulsant activity against electric shock induced seizures(MES) in mice 0.5 hr after ip administration; inactive at 600 mg/kg; type: functional, organism-based; set-up: dose 600 mg/kg
Mus musculus [19] = test: In vivo neurotoxicity at 600 mg/kg, number of animals exhibiting neurotoxicity in the rotarod test / number of animals tested 4 hr; type: toxicity, organism-based; set-up: dose 600 mg/kg
Mus musculus [20] = test: In vivo neurotoxicity at 600mg/kg, number of animals exhibiting neurotoxicity in the rotarod test / number of animals tested 0.5 hr; 4/4; type: toxicity, organism-based
Mus musculus [21] = test: In vivo anticonvulsant activity against pentylene tetrazole seizure threshold(SMC) in mice 0.5 hr after sc administration; + indicates activity at 600 mg/kg.; type: functional, organism-based; set-up: dose 600 mg/kg
Mus musculus [22] = test: In vivo anticonvulsant activity against pentylene tetrazole seizure threshold(SMC) in mice 4 hr after sc administration; + indicates activity at 600 mg/kg.; type: functional, organism-based; set-up: dose 600 mg/kg
Mus musculus [23] = test: In vivo anticonvulsant activity against electric shock induced seizures(MES) in mice 0.5 hr after ip administration; ++ indicates activity at 300 mg/kg.; type: functional, organism-based; set-up: dose 300 mg/kg
Mus musculus [24] = test: In vivo anticonvulsant activity against electric shock induced seizures(MES) in mice 4 hr after ip administration; + indicates activity at 600 mg/kg.; type: functional, organism-based; set-up: dose 600 mg/kg
Mus musculus [25] = test: In vivo neurotoxicity at 600 mg/kg, number of animals exhibiting neurotoxicity in the rotarod test / number of animals tested 4 hr; 1/2; type: toxicity, organism-based; set-up: dose 600 mg/kg
Rattus norvegicus = organism: Rattus norvegicus; test: as §2; type: tissue-based; outline: as §3
Mus musculus [26] = test: In vivo anticonvulsant activity against electric shock induced seizures(MES) in mice 0.5 hr after ip administration; active at 600 mg/kg; type: functional, organism-based; set-up: dose 600 mg/kg
Mus musculus [27] = test: In vivo neurotoxicity at 600 mg/kg, number of animals exhibiting neurotoxicity in the rotarod test / number of animals tested 4 hr; 2/2; type: toxicity, organism-based; set-up: dose 600 mg/kg
Mus musculus [28] = test: In vivo neurotoxicity at 600 mg/kg, number of animals exhibiting neurotoxicity in the rotarod test / number of animals tested at 0.5 hr; 4/4; type: toxicity, organism-based; set-up: dose 600 mg/kg
Mus musculus [29] = test: In vivo neurotoxicity at 600 mg/kg, number of animals exhibiting neurotoxicity in the rotarod test / number of animals tested at 0.5 hr; 1/4; type: toxicity, organism-based; set-up: dose 600 mg/kg
Mus musculus [30] = test: In vivo anticonvulsant activity against electric shock induced seizures(MES) in mice; 104-131; type: functional

## CCOP(=O)(OCC)Oc1ccc(SC)c(Cl)c1
[1]
  logP: 3.21

## CCOP(=O)(OCC)Oc1ccc([N+](=O)[O-])cc1 [PARAOXON]
[1]
  logP: 1.64

## COP(=O)(OC)Oc1cc(C)c([N+](=O)[O-])c(C)c1
[1]
  logP: 2.57

## CCOP(=O)(OCC)Oc1ccccc1 [PHOSPHORIC ACID DIETHYL ESTER PHENYL ESTER]
[1]
  logP: 1.64

## COP(=S)(OC)Oc1cccc(NC(C)=O)c1
[2]
  inhibition: inactive

## COP(=O)(OC)Oc1ccc([N+](=O)[O-])c(C)c1 [FENITROXON]
[1]
  logP: 1.69

## COP(=S)(OC)Oc1ccc([N+](=O)[O-])c(C(C)C)c1
[1]
  logP: 4.05

## COP(=O)(OC)Oc1ccc([N+](=O)[O-])cc1 [DIMETHYL 4-NITROPHENYL PHOSPHATE]
[1]
  logP: 1.27

## CCOP(=O)(OCC)Oc1ccc(SC)cc1Cl
[1]
  logP: 3.05

## CCOP(=S)(OCC)Oc1ccccc1
[1]
  logP: 3.46

## Nc1cccc(P(=O)(O)O)c1
Mus musculus [3]
  Toxicity: 0
Mus musculus [4]
  Toxicity: 0

## COP(=O)(OC)Oc1ccc([N+](=O)[O-])c(C(C)C)c1
[1]
  logP: 2.57

## CCOP(=O)(OCC)Oc1ccccc1NC(C)=O
Mus musculus [5]
  Anticonvulsant activity: active at 300 mg/kg
Mus musculus [6]
  Anticonvulsant activity: active at 300 mg/kg
Mus musculus [7]
  Anticonvulsant activity: active at 300 mg/kg

## COP(=O)(OC)c1cccc(N)c1
[8]
  inhibition: 13%
Mus musculus [9]
  Anticonvulsant activity: Active
Mus musculus [10]
  Anticonvulsant activity: Active
Mus musculus [3]
  Toxicity: 0
Mus musculus [11]
  Anticonvulsant activity: inactive
Mus musculus [12]
  Anticonvulsant activity: Active
Mus musculus [4]
  Toxicity: 0
[13]
  inhibition: 13%

## COP(=S)(OC)Oc1ccc([N+](=O)[O-])cc1 [METHYL PARATHIONE]
[1]
  logP: 2.51

## NCCCP(=O)(O)O
[8]
  inhibition: 91%
Mus musculus [14]
  Toxicity: Not Active
Mus musculus [15]
  Anticonvulsant activity: inactive
Mus musculus [16]
  Anticonvulsant activity: inactive
Mus musculus [17]
  Anticonvulsant activity: inactive
Mus musculus [18]
  Anticonvulsant activity: inactive
Mus musculus [19]
  Toxicity: Not Active
[13]
  inhibition: 12%

## CCOP(=O)(OCC)c1cccc(N)c1
Mus musculus [20]
  Toxicity: 4
Mus musculus [21]
  Anticonvulsant activity: activity at 300 mg/kg
Mus musculus [22]
  Anticonvulsant activity: activity at 300 mg/kg
Mus musculus [23]
  Anticonvulsant activity: activity at 300 mg/kg
Mus musculus [24]
  Anticonvulsant activity: activity at 300 mg/kg
Mus musculus [25]
  Toxicity: 1

## COP(=S)(OC)Oc1cc(C)c([N+](=O)[O-])c(C)c1
[1]
  logP: 3.89

## Nc1cccc(P(=O)(Oc2ccccc2)Oc2ccccc2)c1
[8]
  inhibition: 51%

## CCOP(=S)(OCC)Oc1ccccc1NC(C)=O
[8]
  inhibition: 35%

## COP(=S)(OC)Oc1ccc([N+](=O)[O-])c(Cl)c1 [CHLORTHION]
[1]
  logP: 3.45

## CC(=O)Nc1ccccc1OP(=O)(Oc1ccccc1)Oc1ccccc1
[8]
  inhibition: 36%
Mus musculus [14]
  Toxicity: Not Active
Mus musculus [15]
  Anticonvulsant activity: inactive
Mus musculus [16]
  Anticonvulsant activity: inactive
Mus musculus [17]
  Anticonvulsant activity: inactive
Mus musculus [18]
  Anticonvulsant activity: inactive
Mus musculus [19]
  Toxicity: Not Active
[13]
  inhibition: 54%

## CCOP(=S)(OCC)Oc1ccc(SC)cc1Cl
[1]
  logP: 4.4

## COP(=S)(OC)Oc1ccc([N+](=O)[O-])c(C)c1 [FENITROTHION]
[1]
  logP: 3.3

## CCOP(=S)(OCC)Oc1ccc(SC)c(Cl)c1
[1]
  logP: 5.06

## CCCCN1C(=O)CCP1(=O)c1ccccc1 (configuration not stated)
Rattus norvegicus
  inhibition: 67%
[13]
  inhibition: 17%

## CC(=O)Nc1ccccc1OP(=O)(Oc1ccccc1NC(C)=O)c1ccccc1
Mus musculus [14]
  Toxicity: Not Active
Mus musculus [15]
  Anticonvulsant activity: inactive
Mus musculus [16]
  Anticonvulsant activity: inactive
Mus musculus [17]
  Anticonvulsant activity: inactive
Mus musculus [18]
  Anticonvulsant activity: inactive
Mus musculus [19]
  Toxicity: Not Active
[13]
  inhibition: 46%

## NCCOP(=O)(O)Oc1ccccc1
[8]
  inhibition: 40%
Mus musculus [15]
  Anticonvulsant activity: inactive
Mus musculus [16]
  Anticonvulsant activity: inactive
Mus musculus [17]
  Anticonvulsant activityAnticonvulsant activity: inactive
Mus musculus [18]
  Anticonvulsant activity: inactive
[13]
  inhibition: 13%

## CC(CNP(=O)(Oc1ccccc1)Oc1ccccc1)NP(=O)(Oc1ccccc1)Oc1ccccc1 (configuration not stated)
[8]
  inhibition: 20%

## CC1(C)COP(=S)(c2ccccc2)N1 (configuration not stated)
[8]
  inhibition: 15%
Mus musculus [26]
  Anticonvulsant activity: active at 600 mg/kg

## COP(=O)(OC)Oc1ccc([N+](=O)[O-])c(Cl)c1
[1]
  logP: 1.83

## CC(C)(C)CC(C)(C)NP(=O)(Oc1ccccc1)Oc1ccccc1
[8]
  inhibition: 65%
Mus musculus [26]
  Anticonvulsant activity: active at 600 mg/kg

## CC(C)OP(=O)(OC(C)C)c1cccc(N)c1
Mus musculus [23]
  Anticonvulsant activity: activity at 300 mg/kg
Mus musculus [27]
  Toxicity: 2
Mus musculus [24]
  Anticonvulsant activity: activity at 300 mg/kg
Mus musculus [28]
  Toxicity: 4

## CCOP(=O)(CCCN)OCC
Mus musculus [29]
  Toxicity: 1
Mus musculus [3]
  Toxicity: 0

## CCc1cc(OP(=S)(OC)OC)ccc1[N+](=O)[O-]
[1]
  logP: 3.84

## COP(=O)(OC)Oc1ccc([N+](=O)[O-])cc1Cl
[1]
  logP: 1.83

## CCOP(=S)(OCC)Oc1ccc([N+](=O)[O-])cc1 [PARATHION]
[1]
  logP: 2.98

## COP(=S)(OC)Oc1ccc([N+](=O)[O-])cc1Cl [DICAPTHON]
[1]
  logP: 3.44

## CN1C(=O)CC(c2ccccc2)C1=O (configuration not stated) [PHENSUXIMIDE]
Mus musculus [30]
  ED50: 112 mg/kg

## CCc1cc(OP(=O)(OC)OC)ccc1[N+](=O)[O-]
[1]
  logP: 2.19
